Data taken from PubChem BioAssay AID652260 (The Scripps Research Institute Molecular Screening Center, 2013).
About 1,000 (29%) of roughly 3,500 compounds were called active.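 How the source made its calls: active means activation above its plate's cutoff, the mean activation of tested wells plus 3 SD (cut at about 7.9% in these data); inactive means the rest.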 Not all results are given here.

Assay: SMARCA2 (BRM) function activators, confirmation, cell-based, luminescence, triplicate (AID 652260)
Details: MG213 cells, MMTV-luciferase with dexamethasone, overnight, at 9.1 µM, stronger effect = higher value, DMSO wells 0%, reference activator 100%, MG213 cells expressing E1A, Rb sequestered
Summary of the method: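 material = MG213 cells (E1A-transduced) carrying MMTV-luciferase reporter | amount = 600 cells in each well | probe or stimulus = 0.1 µM dexamethasone stimulus | dosing = 9.1 µM single dose | timing = one-day dexamethasone pre-induction, 24 h compound exposure at 37 °C | detection = OneGlo luciferase luminescence after 15 min at room temperature | evaluation = normalized percent activation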

activation, active:
CC(C)(C)NC(=O)C(CCc1ccccc1)n1c(=O)c(-c2ccccc2)nc2ccccc21 (stereo not drawn) 8.75%
CCCC(=O)N1c2ccc(-c3csc(N)n3)cc2CC1C (stereo not drawn) 8.32%
COc1ccc(CC2c3cc(OC)c(OC)cc3CC[N+]2(C)CCC(=O)OCCCCCOC(=O)CC[N+]2(C)CCc3cc(OC)c(OC)cc3C2Cc2ccc(OC)c(OC)c2)cc1OC (stereo not drawn) 8.77%
COc1ccc(N=C(C)c2sc3ccccc3c2O)cc1 9.34%
Cc1cc(C)c2nc(NC(=O)C3CCCO3)sc2c1 (stereo not drawn) 9.52%
COc1c(O)cc2oc(-c3ccc(O)c(O)c3)cc(=O)c2c1O 12.6%
CCOC(=O)c1c(C)[nH]c(C2=NNC(=NC(C)COC)SC2)c1C (stereo not drawn) 10.6%
CCN(CC)C(=O)c1sc2nc(-c3ccccc3)ccc2c1N 9.6%
CCc1c(C)c2ccc(OC3CCCCC3=O)cc2oc1=O (stereo not drawn) 12.2%
Cc1nc(N=C(N)N)nc2c(C)cccc12 40.3%
COCn1c(COc2ccccc2)nc2ccccc21 8.62%
NS(=O)(=O)c1ccccc1NC(=O)c1c(O)c2ccccc2[nH]c1=O 12.1%
Cc1ccc(O)c(CNc2nc3ccccc3n2C)c1 9.22%
COc1ccc(C(=O)NC2=NCCS2)c(OC)c1 10.5%
c1ccc2cc3c(NCCN4CCOCC4)ccnc3cc2c1 34.6%
COc1cccc(C(=O)Nc2cc3c(cc2Br)OCCCO3)c1 9.25%
CCC(=O)Nc1ccc2nn(-c3ccc(F)cc3)nc2c1 11.7%
Cc1cccc(CSc2ccc(-c3cccs3)nn2)c1 7.87%
CCc1cc2c(=O)c(-c3ccon3)c(N)oc2cc1OC 14%
O=C(OCC(=O)c1cccs1)C1=COCCO1 8.33%

activation, inactive:
Fc1ccc(/C=N/Nc2nc(-c3cccnc3)nc3ccccc23)cc1 4.27%
COc1ccc2nc(/N=C(\N)NC(=O)Nc3ccccc3)nc(C)c2c1 2.85%
CN(C)C(CNC(=O)c1ccc(OCc2cn3ccccc3n2)cc1)c1ccco1 (stereo not drawn) 2.21%
O=C(c1cc(-c2ccc(O)cc2)on1)N1CCOCC1 7.73%
CCOc1cc(NC(=S)NCCCOC)c(OCC)cc1NC(=O)c1ccco1 -1.02%
O=C1/C(=C\c2ccc([N+](=O)[O-])cc2)CS(=O)(=O)C/C1=C/c1ccc([N+](=O)[O-])cc1 -15.7%
CCOC(=O)c1sc2nc(CSc3ccccc3)[nH]c(=O)c2c1C -0.16%
O=C(CCCCCn1c(=S)[nH]c2ccsc2c1=O)NC1CCCCC1 1.02%
CC(=O)c1sc(N/N=C\c2ccc(C)cc2)nc1C 6.84%
COc1ccc(-c2cc(-c3ccc(N)cc3)nc(N)c2C#N)cc1OC -1.93%
COc1ccc(/C(N)=N/OC(=O)Oc2ccccc2)cc1 -2.89%
Cc1ccc(S(=O)(=O)NC(C)C(=O)NCc2ccc(Cl)cc2)cc1 (stereo not drawn) -3.9%
CN(C)CCNC(=O)c1ccc(Cl)c2cc3ccccc3nc12 -13.7%
Cc1ccc(Nc2nc(Cl)c(C=O)s2)cc1 -3.27%
CCOC(=O)C(C)n1cnc2c(nnn2-c2cccc(OC)c2)c1=O (stereo not drawn) 4.29%
Cn1c(-c2ccc(F)cc2)cc2onc(-c3ccccc3Cl)c2c1=O -3.34%
Cn1cccc1/C=N/NC(=O)c1ccc(OC(F)(F)C(F)F)cc1 3.85%
Cc1cc2oc3ccc(NCCC4CCCN4C)cc3c(=O)c2cc1C (stereo not drawn) 5.48%
CCNC(=S)N1CCN(c2ncccn2)CC1 -2.06%
Cc1ccsc1C(=O)N/N=C/c1ccc([N+](=O)[O-])cc1 6.1%
CC(C)(C)C(=O)CSc1nc2ccccc2o1 6.81%
O=C(c1cc(-c2ccccc2O)on1)N1CCCC1 1.4%
COc1ccc(C(=O)N/N=c2\oc3ccccc3cc2C(N)=O)cc1 1.59%
CCCn1nc(C(=O)Nc2ccc3nc(C)sc3c2)c2ccccc2c1=O -0.9%
Cc1ccc(-n2c(SCC(=O)N3CCC(C(=O)O)CC3)nc3ccccc3c2=O)cc1C 4.21%
Cc1cc(=O)[nH]c(N/N=C/c2ccc3c(c2)OCCO3)n1 7.09%
Cc1n[nH]c(=O)nc1N/N=C/c1cccs1 3.07%
O=C(NCc1ccccn1)c1cnc2sccn2c1=O 1.34%
COc1ccc(-c2csc(Cc3nc(O)cs3)n2)cc1 -15.4%
COC(=O)C1C(=O)c2c([nH]c(C(=O)OCCSC)c2C)CC1C (stereo not drawn) 6.36%
COC(=O)c1ccc(/C=C2/C(=O)Oc3ccccc32)cc1 -2.13%
O=C(Nc1ccc2nccnc2c1)c1ccco1 5.96%
O=C(c1cccs1)C1C(c2ccc(Br)cc2)NC(=S)NC1(O)C(F)(F)F (stereo not drawn) 5.35%
C1=C(CCNc2ncnc3c2cnn3-c2ccccc2)CCCC1 3.15%
O=C(Cn1ncc(N2CCCC2)c(Br)c1=O)c1ccc(Cl)cc1 3.52%
CC1CCCCN1C(=S)NCc1ccccc1 (stereo not drawn) 0.99%
CC(C)CCNC(=O)c1ccc2c(Cl)c3c(nc2c1)CCC3 2.09%
CC(C)C[C@H]1CNC(=O)C(=O)N1C[C@H]1CCCN1C[C@H](Cc1ccc(O)cc1)N1C[C@H](CC(C)C)N(CC2CCCCCC2)C(=O)C1=O -0.79%
COc1ccc(C(CNC(=O)c2ccc(S(=O)(=O)Nc3ccccc3F)cc2)N(C)C)cc1 (stereo not drawn) 0.35%
COc1cccc(-c2nc3cc(C)ccc3o2)c1 7.4%
CCCCc1ccc(NC(=S)N2CCCC(CO)C2)cc1 (stereo not drawn) 6.12%
Cc1ccc(-c2nc3ccc(Br)cn3c2Cc2ccccc2C(F)(F)F)cc1 0.37%
N#Cc1ccccc1NC(=O)c1cccc(COc2ccc(Cl)cc2Cl)c1 4.05%
Fc1ccc(CNc2nc3ccccc3n3nnnc23)cc1 1.53%
O=C(Nc1ccc(NC(=O)c2cccs2)cn1)c1ccco1 2.8%
FC(F)(F)c1cccc(-c2nc3ccccc3n2C(c2ccccc2)c2nc3ccccc3[nH]2)c1 (stereo not drawn) 3.9%
O=C(Nc1cccc([N+](=O)[O-])c1)N1CCc2ccccc2C1 5.56%
Cc1c(NC(=O)CSc2cccc3cccnc23)c(=O)n(-c2ccccc2)n1C -8.3%
COc1ccccc1C1=Nc2cccc3cccc(c23)N1 2.63%
O=C(Nc1cc(=O)[nH]c2ncnn12)c1ccccc1Cl 3.68%
O=C(Nc1cccc([N+](=O)[O-])c1)c1ccc2c(c1)OCO2 3.25%
Cc1ccnc(NC(=O)C2CCN(S(=O)(=O)c3c(C)c(C)cc(C)c3C)CC2)c1 -0.54%
CCC1CCC/C1=N\NC(=O)c1ccc(Cl)cc1 (stereo not drawn) 2.31%
